Tests used:
Stromelysin-1 [1] = molecular target: T1, Stromelysin-1 (Homo sapiens, UniProt P08254); test: Inhibition of human MMP-3 using NFF-2 as substrate after 30 mins
Target sequence in this assay (P08254 whole entry, the tested form may be a part): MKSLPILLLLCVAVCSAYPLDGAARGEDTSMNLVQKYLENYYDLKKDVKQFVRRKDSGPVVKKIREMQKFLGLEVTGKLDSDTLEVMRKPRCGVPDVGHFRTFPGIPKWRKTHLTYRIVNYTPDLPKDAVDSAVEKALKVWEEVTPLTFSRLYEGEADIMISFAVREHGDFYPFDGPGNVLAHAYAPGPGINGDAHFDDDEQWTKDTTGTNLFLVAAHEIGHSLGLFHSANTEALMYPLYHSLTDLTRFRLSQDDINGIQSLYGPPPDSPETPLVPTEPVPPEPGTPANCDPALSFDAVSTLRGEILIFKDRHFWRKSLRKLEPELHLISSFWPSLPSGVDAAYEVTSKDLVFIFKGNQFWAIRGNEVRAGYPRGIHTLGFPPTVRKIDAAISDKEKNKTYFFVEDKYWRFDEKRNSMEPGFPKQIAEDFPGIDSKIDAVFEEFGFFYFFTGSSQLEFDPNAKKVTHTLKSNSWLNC

[2] = molecular target: T2, Disintegrin and metalloproteinase domain-containing protein 17 (Homo sapiens, UniProt P78536); test: Inhibition of human TACE after 5 mins
[3] = molecular target: T3, 72 kDa type IV collagenase (Homo sapiens, UniProt P08253); test: Inhibition of human MMP-2 using NFF-2 as substrate at 10 uM after 90 mins
Target sequence in this assay (P08253 110-660 limits assumed): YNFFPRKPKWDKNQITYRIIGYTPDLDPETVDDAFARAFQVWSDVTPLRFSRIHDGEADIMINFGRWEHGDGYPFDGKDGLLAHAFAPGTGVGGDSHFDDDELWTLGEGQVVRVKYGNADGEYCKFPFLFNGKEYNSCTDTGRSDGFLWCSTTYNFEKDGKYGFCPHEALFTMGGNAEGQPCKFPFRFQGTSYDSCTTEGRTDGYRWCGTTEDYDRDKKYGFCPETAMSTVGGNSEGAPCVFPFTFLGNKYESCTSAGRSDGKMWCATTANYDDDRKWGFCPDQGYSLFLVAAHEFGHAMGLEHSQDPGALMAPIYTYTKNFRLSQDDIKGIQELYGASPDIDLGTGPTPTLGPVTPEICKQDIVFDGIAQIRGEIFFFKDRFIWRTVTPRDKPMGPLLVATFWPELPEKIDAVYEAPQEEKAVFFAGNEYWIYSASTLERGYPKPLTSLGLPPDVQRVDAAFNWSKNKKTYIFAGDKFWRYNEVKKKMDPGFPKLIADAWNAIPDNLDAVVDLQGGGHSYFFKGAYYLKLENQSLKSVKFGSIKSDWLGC

[4] = molecular target: T3, 72 kDa type IV collagenase; test: Inhibition of human MMP-2 using NFF-2 as substrate after 90 mins
Target sequence in this assay (P08253 whole entry): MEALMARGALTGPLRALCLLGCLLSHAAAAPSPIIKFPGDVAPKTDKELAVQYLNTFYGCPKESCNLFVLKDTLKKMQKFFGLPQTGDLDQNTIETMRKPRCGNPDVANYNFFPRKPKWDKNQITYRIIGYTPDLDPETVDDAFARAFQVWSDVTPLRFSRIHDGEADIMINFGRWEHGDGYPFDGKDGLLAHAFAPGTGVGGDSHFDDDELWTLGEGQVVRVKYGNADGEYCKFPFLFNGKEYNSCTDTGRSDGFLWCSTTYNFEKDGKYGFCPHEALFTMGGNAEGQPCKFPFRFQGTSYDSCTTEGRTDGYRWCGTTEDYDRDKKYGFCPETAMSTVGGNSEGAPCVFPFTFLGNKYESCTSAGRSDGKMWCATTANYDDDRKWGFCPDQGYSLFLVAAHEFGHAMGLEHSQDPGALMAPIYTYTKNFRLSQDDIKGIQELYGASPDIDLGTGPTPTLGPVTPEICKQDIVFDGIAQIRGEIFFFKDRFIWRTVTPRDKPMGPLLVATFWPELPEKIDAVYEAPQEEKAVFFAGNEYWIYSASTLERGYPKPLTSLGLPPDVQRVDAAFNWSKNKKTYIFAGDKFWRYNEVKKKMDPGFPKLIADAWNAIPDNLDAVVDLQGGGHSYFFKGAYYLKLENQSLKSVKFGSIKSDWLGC

[5] = molecular target: T2, Disintegrin and metalloproteinase domain-containing protein 17; test: Inhibition of human TACE at 10 uM after 5 mins
[6] = molecular target: T4, A disintegrin and metalloproteinase with thrombospondin motifs 5 (Homo sapiens) (UniProt Q9UNA0); test: Inhibition of human recombinant ADAMTS-5 using bovine articular aggrecan as substrate incubated 20 mins prior to substrate addition measured after 48 hrs by spectrophotometry
T4 sequence (whole entry): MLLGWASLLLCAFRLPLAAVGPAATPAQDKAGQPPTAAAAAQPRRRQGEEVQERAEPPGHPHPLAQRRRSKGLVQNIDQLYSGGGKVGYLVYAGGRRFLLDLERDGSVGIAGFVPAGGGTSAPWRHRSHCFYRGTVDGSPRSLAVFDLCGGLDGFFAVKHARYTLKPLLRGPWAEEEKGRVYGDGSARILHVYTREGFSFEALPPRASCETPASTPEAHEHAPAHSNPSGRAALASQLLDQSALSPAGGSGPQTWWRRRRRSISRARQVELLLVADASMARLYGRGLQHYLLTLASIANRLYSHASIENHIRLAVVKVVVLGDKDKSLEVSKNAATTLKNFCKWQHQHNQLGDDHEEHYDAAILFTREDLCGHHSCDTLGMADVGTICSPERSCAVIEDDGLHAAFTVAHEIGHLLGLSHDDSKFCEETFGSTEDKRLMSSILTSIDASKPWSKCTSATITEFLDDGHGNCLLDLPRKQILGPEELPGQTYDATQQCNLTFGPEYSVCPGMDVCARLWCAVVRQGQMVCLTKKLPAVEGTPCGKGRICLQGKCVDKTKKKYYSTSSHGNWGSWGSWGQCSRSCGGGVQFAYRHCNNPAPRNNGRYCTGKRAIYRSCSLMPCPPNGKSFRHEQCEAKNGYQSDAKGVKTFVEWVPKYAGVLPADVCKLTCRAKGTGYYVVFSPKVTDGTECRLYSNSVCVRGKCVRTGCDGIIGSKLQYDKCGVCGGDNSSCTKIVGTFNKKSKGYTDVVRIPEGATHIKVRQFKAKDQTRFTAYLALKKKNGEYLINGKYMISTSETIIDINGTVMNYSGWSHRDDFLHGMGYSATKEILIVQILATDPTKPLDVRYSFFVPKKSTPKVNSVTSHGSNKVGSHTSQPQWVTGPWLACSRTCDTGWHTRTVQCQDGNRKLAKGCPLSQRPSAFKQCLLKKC
Outline: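 ADAMTS-5 (3.4 µL of 600 nM stock) was pre-incubated 20 min at 37 °C with compound or 4% DMSO vehicle in Tris/NaCl/CaCl₂/Brij35, pH 7.5. Bovine articular aggrecan (50 µg/mL final) was added for 48 h at 37 °C, then stopped with EDTA. Samples were bound to PVDF and digested with chondroitinase ABC and keratanase. The ARGSVIL neoepitope was detected by BC-3 ELISA with TMB, read at 450 nm.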

Interstitial collagenase = molecular target: T5, Interstitial collagenase (Homo sapiens, UniProt P03956); test: Inhibition of human MMP-1 using DNP-Pro-Cha-Gly-Cys(Me)-His-Ala-Lys(n-Me-Abz)-NH2 as substrate after 40 mins
T5 sequence (P03956 whole entry): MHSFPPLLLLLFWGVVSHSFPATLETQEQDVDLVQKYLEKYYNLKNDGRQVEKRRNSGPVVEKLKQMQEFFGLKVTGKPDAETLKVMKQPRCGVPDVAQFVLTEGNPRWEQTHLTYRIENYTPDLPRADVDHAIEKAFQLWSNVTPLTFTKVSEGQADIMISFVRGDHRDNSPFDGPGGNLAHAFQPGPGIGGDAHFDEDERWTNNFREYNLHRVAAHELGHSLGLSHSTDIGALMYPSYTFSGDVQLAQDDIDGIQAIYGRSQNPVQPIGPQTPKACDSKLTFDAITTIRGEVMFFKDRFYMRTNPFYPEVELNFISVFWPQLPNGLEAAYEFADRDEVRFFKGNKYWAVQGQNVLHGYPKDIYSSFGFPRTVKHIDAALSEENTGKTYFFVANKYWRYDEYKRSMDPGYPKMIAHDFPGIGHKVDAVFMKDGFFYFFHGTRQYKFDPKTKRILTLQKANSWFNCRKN

[7] = molecular target: T6, Interstitial collagenase (Homo sapiens) (UniProt P03956); test: Inhibition of human MMP-1 using DNP-Pro-Cha-Gly-Cys(Me)-His-Ala-Lys(n-Me-Abz)-NH2 as substrate at 10 uM after 40 mins
T6 sequence (whole entry): T5 sequence (P03956 whole entry)

Matrilysin = molecular target: T7, Matrilysin (Homo sapiens, UniProt P09237); test: Inhibition of human MMP-7 after 45 mins
T7 sequence (P09237 whole entry): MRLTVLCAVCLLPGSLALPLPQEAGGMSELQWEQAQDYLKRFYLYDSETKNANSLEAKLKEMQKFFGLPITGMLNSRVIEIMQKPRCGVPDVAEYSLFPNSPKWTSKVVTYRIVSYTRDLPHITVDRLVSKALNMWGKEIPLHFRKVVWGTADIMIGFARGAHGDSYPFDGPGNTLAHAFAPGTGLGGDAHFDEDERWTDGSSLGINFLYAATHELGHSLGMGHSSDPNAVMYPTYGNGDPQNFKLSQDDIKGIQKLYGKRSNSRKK

[8] = molecular target: Matrix metalloproteinase-9 (Homo sapiens, UniProt P14780); test: Inhibition of human MMP-9 using NFF-2 as substrate after 90 mins
Matrix metalloproteinase-9, sequence (P14780 whole entry): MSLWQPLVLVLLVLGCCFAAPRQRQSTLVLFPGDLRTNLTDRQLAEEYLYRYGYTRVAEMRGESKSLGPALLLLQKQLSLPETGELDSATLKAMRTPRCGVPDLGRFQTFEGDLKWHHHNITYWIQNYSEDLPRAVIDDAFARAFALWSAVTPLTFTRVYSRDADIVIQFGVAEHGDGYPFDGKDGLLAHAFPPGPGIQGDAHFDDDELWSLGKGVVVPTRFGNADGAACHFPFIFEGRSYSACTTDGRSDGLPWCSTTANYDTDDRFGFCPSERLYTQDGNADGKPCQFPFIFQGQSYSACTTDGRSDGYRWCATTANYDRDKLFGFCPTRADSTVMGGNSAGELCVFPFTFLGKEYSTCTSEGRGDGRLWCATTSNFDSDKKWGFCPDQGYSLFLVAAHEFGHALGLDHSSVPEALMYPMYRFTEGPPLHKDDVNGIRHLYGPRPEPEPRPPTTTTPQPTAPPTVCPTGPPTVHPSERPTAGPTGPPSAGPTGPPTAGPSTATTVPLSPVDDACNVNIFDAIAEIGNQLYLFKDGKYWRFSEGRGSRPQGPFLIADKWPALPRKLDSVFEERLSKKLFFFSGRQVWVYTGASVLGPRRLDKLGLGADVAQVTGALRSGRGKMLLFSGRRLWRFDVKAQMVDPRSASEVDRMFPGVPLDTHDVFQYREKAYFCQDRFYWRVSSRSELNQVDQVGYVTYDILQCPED

Collagenase 3 = Collagenase 3 (Homo sapiens, UniProt P45452); test: Inhibition of human MMP-13 after 10 mins
Stromelysin-1 [9] = molecular target: T1, Stromelysin-1; test: Inhibition of human MMP-3 using NFF-2 as substrate at 10 uM after 30 mins
Target sequence in this assay (P08254 100-477 limits assumed): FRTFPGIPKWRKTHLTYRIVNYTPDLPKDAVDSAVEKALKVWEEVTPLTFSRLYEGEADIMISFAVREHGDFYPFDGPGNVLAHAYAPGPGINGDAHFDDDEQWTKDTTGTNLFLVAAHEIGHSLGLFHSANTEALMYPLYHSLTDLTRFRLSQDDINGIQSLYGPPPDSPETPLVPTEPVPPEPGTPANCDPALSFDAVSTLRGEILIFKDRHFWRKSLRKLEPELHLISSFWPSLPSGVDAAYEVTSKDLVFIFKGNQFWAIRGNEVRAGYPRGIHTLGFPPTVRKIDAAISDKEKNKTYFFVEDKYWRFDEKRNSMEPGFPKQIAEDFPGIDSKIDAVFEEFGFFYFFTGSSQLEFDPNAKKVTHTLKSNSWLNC

T2 sequence (P78536 whole entry, the tested form may be a part): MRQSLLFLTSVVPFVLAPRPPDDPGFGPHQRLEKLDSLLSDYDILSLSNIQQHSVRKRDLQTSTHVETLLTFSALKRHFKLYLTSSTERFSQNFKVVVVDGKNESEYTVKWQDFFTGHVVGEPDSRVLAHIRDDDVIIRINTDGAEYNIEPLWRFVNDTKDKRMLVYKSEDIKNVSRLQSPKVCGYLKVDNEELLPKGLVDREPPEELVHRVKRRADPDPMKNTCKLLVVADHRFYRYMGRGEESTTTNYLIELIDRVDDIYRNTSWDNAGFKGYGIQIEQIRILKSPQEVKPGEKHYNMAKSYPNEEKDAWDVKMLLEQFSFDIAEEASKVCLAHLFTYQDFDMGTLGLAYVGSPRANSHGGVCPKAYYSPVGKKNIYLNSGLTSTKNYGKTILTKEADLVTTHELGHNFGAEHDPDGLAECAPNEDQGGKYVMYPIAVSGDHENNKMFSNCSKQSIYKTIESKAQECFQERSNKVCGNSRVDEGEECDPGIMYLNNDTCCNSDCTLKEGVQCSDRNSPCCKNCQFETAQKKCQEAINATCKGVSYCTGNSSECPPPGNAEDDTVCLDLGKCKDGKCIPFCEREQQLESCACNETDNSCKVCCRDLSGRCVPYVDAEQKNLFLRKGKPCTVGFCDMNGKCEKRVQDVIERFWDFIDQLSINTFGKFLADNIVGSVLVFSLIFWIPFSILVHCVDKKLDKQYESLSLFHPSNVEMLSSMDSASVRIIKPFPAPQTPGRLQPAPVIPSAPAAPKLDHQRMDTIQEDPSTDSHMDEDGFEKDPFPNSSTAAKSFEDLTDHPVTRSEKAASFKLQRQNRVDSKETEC

O=C(COc1ccc(Cl)cc1)NNC(=S)NCCCCC1CCCCC1
IC50 (Stromelysin-1 [1]): > 10 µM | IC50 [2]: > 10 µM | inhibition [3]: < 10% | IC50 [4]: > 10 µM | inhibition [5]: < 10% | inhibition [6]: Dose-dependent effect | IC50 (Interstitial collagenase): > 10 µM | inhibition [7]: < 10% | IC50 (Matrilysin): > 100 µM | IC50 [8]: > 10 µM | IC50 (Collagenase 3): > 100 µM | inhibition (Stromelysin-1 [9]): < 10%

Reference: ChEMBL document CHEMBL2434855, “Aggrecanase-2 inhibitors based on the acylthiosemicarbazide zinc-binding group” (Eur J Med Chem, 2013)
